Assay results: ChEMBL document CHEMBL1148384, “Design and synthesis of peptidomimetic protein farnesyltransferase inhibitors as anti-Trypanosoma brucei agents” (J Med Chem, 2004)

Key:
[1] = test system: NIH3T3; assay: Dose required against murine 3T3 fibroblasts cells; 1-10 uM; assay type: functional; details: Mus musculus, read-out: ED50 (the source's name)
[2] = test system: Trypanosoma brucei brucei; assay: Effective dose required to inhibit the growth of Trypanosoma brucei; assay type: functional; details: read-out: ED50 (the source's name)
Summary of the method: (§1)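 Bloodstream-form strain 427 was grown in HMI-9 with 10% FBS at 37 °C, 5% CO2. Cells were seeded at 1 × 10^4 trypomastigotes/well in triplicate, with serial dilutions from 20 mM DMSO stocks. Growth was read with Alamar Blue at 48 h, pentamidine served as positive control, and ED50 was fitted from the curves.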

[3] = test system: Trypanosoma brucei rhodesiense; assay: Effective dose required to inhibit the growth of Trypanosoma brucei rhodesiense; assay type: functional; details: read-out: ED50 (the source's name)
Summary of the method: (§2)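 Bloodstream-form trypomastigotes of strain STIB 900 were grown in HMI-18 with nonessential amino acids, glucose and 15% heat-inactivated FCS at 37 °C, 5% CO2. Compounds were given as serial dilutions, in triplicate, from 1 × 10^4 cells/well. Cultures ran 72 h before Alamar Blue read-out, and ED50 was fitted.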

[4] = test system: protein farnesyltransferase (Trypanosoma brucei); assay: Inhibition of against Trypanosoma brucei protein farnesyltransferase at 50 nM concentration
[5] = test system: NIH3T3; assay: Effective dose against murine 3T3 fibroblasts cells; assay type: functional; details: Mus musculus, read-out: ED50 (the source's name)
Summary of the method: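 Murine 3T3 fibroblasts were grown in RPMI 1640 with 10% FBS and held 72 h with compound at 37 °C, 5% CO2.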

[6] = test system: Trypanosoma brucei brucei; assay: Dose required to inhibit growth of Trypanosoma brucei; 1-5 uM; assay type: functional; details: read-out: ED50; summary of the method: as §1
[7] = test system: Trypanosoma brucei rhodesiense; assay: Dose required to inhibit growth of Trypanosoma brucei rhodesiense; 0.38-0.92 uM; assay type: functional; details: read-out: ED50; summary of the method: as §2
[8] = test system: protein farnesyltransferase (Trypanosoma brucei); assay: Inhibition of Trypanosoma brucei protein farnesyltransferase at 50 nM (0-17%)
[9] = test system: Trypanosoma brucei rhodesiense; assay: Dose required to inhibit growth of Trypanosoma brucei rhodesiense; 14->60 uM; assay type: functional; details: read-out: ED50 (the source's name); summary of the method: as §2
[10] = test system: Protein farnesyltransferase (Trypanosoma brucei); assay: Inhibition of Trypanosoma brucei protein farnesyltransferase at 50 nM (82-87%)
[11] = test system: Trypanosoma brucei brucei; assay: Dose required to inhibit growth of Trypanosoma brucei; 1-10 uM; assay type: functional; details: read-out: ED50 (the source's name); summary of the method: as §1
[12] = test system: Trypanosoma brucei brucei; assay: Dose required to inhibit growth of Trypanosoma brucei; 0.5-5 uM; assay type: functional; details: read-out: ED50; summary of the method: as §1
[13] = test system: Trypanosoma brucei rhodesiense; assay: Dose required to inhibit growth of Trypanosoma brucei rhodesiense; 0.14-0.8 uM; assay type: functional; details: read-out: ED50 (the source's name); summary of the method: as §2
[14] = test system: protein farnesyltransferase (Trypanosoma brucei); assay: Inhibition of Trypanosoma brucei protein farnesyltransferase at 50 nM (0-14%)

Row | SMILES | EC50 [2] [µM] | EC50 [3] [µM] | inhibition [4] [%] | EC50 [5] [µM] | also measured
1 | CCCCC(CC)OC(=O)[C@H](CCSC)NC(=O)c1ccc(CNCc2c[nH]cn2)cc1-c1ccccc1C (stereo partly drawn) | 0.02 | 0.02 | 15.2 |  | EC50 [1]: > 10 µM
2 | COC(=O)[C@H](CCSC)NC(=O)c1ccc(NCc2cncn2Cc2cccc(C)c2)cc1-c1ccccc1 |  |  |  | > 10 | EC50 [6]: ≤ 5 µM; EC50 [7]: ≤ 0.92 µM; inhibition [8]: ≤ 17%
3 | CCOC(=O)[C@H](CCSC)NC(=O)c1ccc(CNCc2c[nH]cn2)cc1-c1ccccc1C | 0.01 | 0.005 | 10.4 | 10 | 
4 | COC(=O)[C@H](CCSC)NC(=O)c1ccc(NCc2cncn2Cc2cccc([N+](=O)[O-])c2)cc1-c1ccccc1 |  |  |  | > 10 | EC50 [6]: ≤ 5 µM; EC50 [7]: ≤ 0.92 µM; inhibition [8]: ≤ 17%
5 | C=COC(=O)[C@H](CCSC)NC(=O)c1ccc(CNCc2c[nH]cn2)cc1-c1ccccc1C | 0.01 | 0.009 | 4.9 |  | EC50 [1]: > 10 µM
6 | COC(=O)[C@H](CCSC)NC(=O)c1ccc(CN(Cc2c[nH]cn2)Cc2c[nH]cn2)cc1-c1ccccc1C | 0.1 | 0.0015 | 66.2 | > 10 | 
7 | CCCCCn1cnc(CNc2ccc(C(=O)N[C@@H](CCSC)C(=O)O)c(-c3ccccc3)c2)c1 |  |  | 11.5 |  | 
8 | CSCC[C@H](NC(=O)c1ccc(NCc2cncn2Cc2ccc([N+](=O)[O-])cc2)cc1-c1ccccc1)C(=O)O | > 10 |  |  | > 10 | EC50 [9]: > 60 µM; inhibition [10]: 87%
9 | N#Cc1ccc(Cn2cncc2CNc2ccc(C(=O)NCC3CCCCC3)c(-c3ccccc3)c2)cc1 |  | 3.2 | 18.6 | > 10 | EC50 [11]: > 10 µM
10 | CSCC[C@H](NC(=O)c1ccc(CNCc2c[nH]cn2)cc1-c1ccccc1C)C(=O)OC1CCCCC1 | 0.03 | 0.018 | 4.5 |  | EC50 [1]: > 10 µM
11 | CSCC[C@H](NC(=O)c1ccc(NCc2cn(CC3CCCCC3)cn2)cc1-c1ccccc1)C(=O)O |  |  | 12 |  | 
12 | CC(C)NC(=O)c1ccc(NCc2cncn2Cc2ccc(C#N)cc2)cc1-c1ccccc1 | > 10 | 5.3 | 8.4 | > 10 | 
13 | COC(=O)[C@H](CCSC)NC(=O)c1ccc(CNCc2c[nH]cn2)cc1-c1ccccc1C | 0.025 | 0.0026 | 41 | 25 | 
14 | N#CCNC(=O)c1ccc(NCc2cncn2Cc2ccc(C#N)cc2)cc1-c1ccccc1 | > 10 | 45 | 0 | > 10 | 
15 | N#Cc1ccc(Cn2cncc2CNc2ccc(C(=O)Nc3cccc(C#N)c3)c(-c3ccccc3)c2)cc1 | > 10 |  | 2.2 | > 10 | 
16 | COC(=O)[C@H](CCSC)NC(=O)c1ccc(NCc2cncn2Cc2ccc([N+](=O)[O-])cc2)cc1-c1ccccc1 |  |  |  | > 10 | EC50 [12]: ≤ 5 µM; EC50 [13]: ≤ 0.8 µM; inhibition [14]: ≤ 14%
17 | N#Cc1ccc(Cn2cncc2CNc2ccc(C(=O)NCc3ccccc3)c(-c3ccccc3)c2)cc1 | 10 | 8.2 | 1.2 | > 10 | 
18 | COC(=O)[C@H](CCSC)NC(=O)c1ccc(NCc2cncn2Cc2ccccc2C)cc1-c1ccccc1 |  |  | 0 | > 10 | EC50 [11]: ≤ 10 µM
19 | COC(=O)[C@H](CCSC)NC(=O)c1ccc(NCc2cncn2Cc2ccccc2Cl)cc1-c1ccccc1 |  |  | 0 | > 10 | EC50 [11]: ≤ 10 µM
20 | CSCNC(=O)c1ccc(NCc2cncn2Cc2ccc(C#N)cc2)cc1-c1ccccc1 | > 10 | 3 | 17.1 | > 10 | 

Row | SMILES | EC50 [2] [µM] | EC50 [3] [µM] | inhibition [4] [%] | EC50 [5] [µM] | also measured
21 | CSCC[C@H](NC(=O)c1ccc(CN(Cc2c[nH]cn2)Cc2c[nH]cn2)cc1-c1ccccc1C)C(=O)O |  | 0.9 |  | > 10 | EC50 [11]: > 10 µM
22 | CSCC[C@H](NC(=O)c1ccc(CNCc2c[nH]cn2)cc1-c1ccccc1C)C(=O)OCc1ccccc1 | 0.02 |  | 41.7 |  | EC50 [1]: > 10 µM
23 | CSCC[C@H](NC(=O)c1ccc(CNCc2[nH]cnc2C)cc1-c1ccccc1C)C(=O)O | > 10 |  | 68.5 | > 10 | 
24 | COC(=O)[C@H](CCSC)NC(=O)c1ccc(CNCc2cncn2Cc2ccc(C#N)cc2)cc1-c1ccccc1C | 0.5 | 0.1 | 7 | > 10 | 
25 | COC(=O)[C@H](CCSC)NC(=O)c1ccc(NCc2cncn2Cc2ccccc2C#N)cc1-c1ccccc1 |  |  | 0 | > 10 | EC50 [11]: ≤ 10 µM
26 | CSCC[C@H](NC(=O)c1ccc(NCc2cn(Cc3ccc(-c4ccccc4)cc3)cn2)cc1-c1ccccc1)C(=O)O |  |  | 4.5 |  | 
27 | CSCC[C@H](NC(=O)c1ccc(CNCc2c[nH]cn2)cc1-c1ccccc1C)C(=O)OC(C)C | 0.005 | 0.003 | 6.2 | 10 | 
28 | CSCC[C@H](NC(=O)c1ccc(NCc2cncn2CC2CCCCC2)cc1-c1ccccc1)C(=O)O |  |  | 69.8 |  | 
29 | COC(=O)[C@H](CCSC)NC(=O)c1ccc(NCc2cncn2Cc2ccc(-c3ccccc3)cc2)cc1-c1ccccc1 |  |  |  | > 10 | EC50 [12]: ≤ 5 µM; EC50 [13]: > 0.14 µM; inhibition [14]: 14%
30 | COC(=O)[C@H](CCSC)NC(=O)c1ccc(NCc2cncn2Cc2cccc(C#N)c2)cc1-c1ccccc1 |  |  |  | > 10 | EC50 [6]: ≤ 5 µM; EC50 [7]: ≤ 0.92 µM; inhibition [8]: ≤ 17%
31 | N#Cc1ccc(Cn2cncc2CNc2ccc(C(=O)Nc3cccc([N+](=O)[O-])c3)c(-c3ccccc3)c2)cc1 | > 10 | 3 | 9.1 | > 10 | 
32 | COC(=O)[C@H](CCSC)NC(=O)c1ccc(NCc2cncn2Cc2ccc(Cl)cc2)cc1-c1ccccc1 |  |  |  | > 10 | EC50 [12]: ≤ 5 µM; EC50 [13]: ≤ 0.8 µM; inhibition [14]: ≤ 14%
33 | CSCC[C@H](NC(=O)c1ccc(NCc2cncn2Cc2ccc(C#N)cc2)cc1-c1ccccc1)C(=O)O | > 10 | > 60 |  | > 10 | inhibition [10]: ≤ 87%
34 | CSCC[C@H](NC(=O)c1ccc(NCc2cncn2Cc2ccc(Cl)cc2)cc1-c1ccccc1)C(=O)O | > 10 |  |  | > 10 | EC50 [9]: > 60 µM; inhibition [10]: ≤ 87%
35 | CSCC[C@H](NC(=O)c1ccc(NC[C@@H](N)CS)cc1-c1ccccc1)C(=O)O | > 25 | 9.2 |  | > 25 | 
36 | CCCCCn1cncc1CNc1ccc(C(=O)N[C@@H](CCSC)C(=O)O)c(-c2ccccc2)c1 |  |  | 80.6 |  | 
37 | COC(=O)[C@H](CCSC)NC(=O)c1ccc(NCc2cncn2Cc2ccc(C#N)cc2)cc1-c1ccccc1 |  |  |  | > 10 | EC50 [12]: ≤ 5 µM; EC50 [13]: ≤ 0.8 µM; inhibition [14]: ≤ 14%
38 | CSCC[C@H](NC(=O)c1ccc(NCc2cncn2Cc2ccc(C)cc2)cc1-c1ccccc1)C(=O)O | > 10 |  |  | > 10 | EC50 [9]: > 60 µM; inhibition [10]: ≤ 87%
39 | COC(=O)[C@H](CCSC)NC(=O)c1ccc(NCc2cncn2Cc2ccc(C)cc2)cc1-c1ccccc1 |  |  |  | > 10 | EC50 [12]: ≤ 5 µM; EC50 [13]: ≤ 0.8 µM; inhibition [14]: ≤ 14%
